# According to PMC4109024 (Nature communications, 2014):
# Entries after “also recorded” stand apart in the source; their conditions may differ.
# Experiments:
# [1] = test system: human endometrial adenocarcinoma Ishikawa cells; assay: Phage binding/internalization to Ishikawa cells; format: cell-based; conditions: cloned phage, 37°C, 30 min; plaque forming assay; repeated three times
# Method in brief: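 Phage clones came from a T7 library of linear 9-mer peptides. Each selection round had two steps: 1 h in vivo subtraction in female mouse peritoneum, then 30 min internalization into Ishikawa monolayers at 37 °C. Clones from three such rounds were each added to Ishikawa monolayers, or A431 controls, for 30 min at 37 °C. Internalized phage was counted by plaque assay, and binding was expressed as plaques recovered relative to phage added.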
# [2] = test system: Ishikawa cell surface proteins; assay: z13 affinity isolation of biotinylated Ishikawa cell surface proteins; format: binding, human; conditions: biotinylated Ishikawa lysate; z13 peptide 1 mg/ml elution; avidin blot
# Method in brief: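 Ishikawa monolayers were surface-biotinylated with sulpho-NHS-LC-biotin (0.5 mg/ml in PBS, 30 min) and solubilized at 4 °C in TBS with 50 mM octyl-thio-glucoside and protease inhibitors. Lysate was precleared on agarose for 2 h at 4 °C, then bound to peptide-conjugated agarose. Elution used peptide at 1 mg/ml, with an irrelevant peptide as control. Eluates were analysed by SDS–PAGE, peroxidase-avidin blot and chemiluminescence.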
# [3] = test system: CNGB3-Myc transfected A431 cells; assay: Cell viability assay, CNGB3-positive A431 cells; format: cell-based; conditions: 37°C, 6 hours, ATP by CellTiter Glo; for Concentration above which cell viability was affected, CNGB3-positive A431: single peptide
# Method in brief: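 CNGB3–MYC-transfected A431 cells, with untransfected CNGB3-negative A431 as control, grown in DME/F12 with 10% FCS. Cells were exposed to single peptides or the two-peptide combination at a range of concentrations for 6 h at 37 °C. Peptide stocks were 100 μg/μl in DMSO, and a DMSO-only control was run at 0.01% final. Viability was read as ATP content by CellTiter Glo luminescence.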
# [4] = test system: CNGB3-expressing A431 cells; assay: Inhibition of KLAK-z13 plus HLA-z13 cytotoxicity by z13 / palmitoyl-z13; format: cell-based; conditions: KLAK-z13 100 μg/ml + HLA-z13 25 μg/ml, 37 °C, 6 hours; average of triplicate; repeated three times
# [5] = test system: CNGB3-MYC expressing HEK293T cells; assay: TUNEL apoptosis assay, CNGB3-MYC HEK293T cells; format: cell-based
# Method in brief: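 HEK293T cells transfected with CNGB3–MYC were cultured for 20 h at 37 °C with one of these treatments: no peptide; targeting peptide, 100 μg/ml; pro-apoptotic peptide, 100 μg/ml; its conjugate, 100 μg/ml; endosome-escaping conjugate, 25 μg/ml; or conjugates at 100 plus 25 μg/ml. Stocks were 100 μg/μl in DMSO. Apoptosis was detected by immunoperoxidase TUNEL.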
# [6] = test system: CNGB3-MYC expressing HEK293T cells; assay: Biotin-z13 localization / endosome-escaping activity; format: cell-based; conditions: 37°C, 30 min, biotin-z13 in presence of HLAH-z13; Alexa 488-avidin
sequence,measurement,setting,value
VRRADNRPG [z13],Binding strength to Ishikawa cells among phage clones,[1],the strongest binder
same,Protein bound to z13 beads and eluted by z13 peptide,[2],single 68 kDa protein
same,"Cell viability, CNGB3-positive A431",[3],cell viability was not affected
same,Blocking of cytotoxicity of KLAK-z13 plus HLA-z13,[4],blocked
KLAKLAKKLAKLAKKLAKVRRADNRPG [dKLAK-z13],"Cell viability, CNGB3-positive A431",[3],cell viability was not affected except at high concentrations
same,"Concentration above which cell viability was affected, CNGB3-positive A431",[3],> 200 µg/mL
same,"Apoptosis of CNGB3-MYC transfected HEK293T cells, dKLAK-z13 alone","[5]; culture medium of transfected cells, concentration not given",apoptosis was not induced; also recorded: did not induce apoptosis
HLAHLAHHLAHLAHHLAHVRRADNRPG [HLAH-z13],Effect on biotin-z13 localization (endosome-escaping activity),[6],diffuse cytoplasmic signals
same,"Cell viability, CNGB3-positive A431",[3],cell viability was not affected except at high concentrations
same,"Concentration above which cell viability was affected, CNGB3-positive A431",[3],> 50 µg/mL
same,"Apoptosis of CNGB3-expressing HEK293T cells, HLAH-z13 25 μg/ml","[5]; 25 μg/ml, 37°C, 20 hours, TUNEL",did not undergo apoptosis
